KDM4C inh = inhibitors of GASC-1 (KDM4C) histone demethylase, primary screen, biochemical, single concentration HTS | AID 720574, 2013 | GST-KDM4C 2-372, H3K9me3 peptide, LANCE TR-FRET | inhibition, % at 12.5 µM | 0.15% of 96,000 active;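 active = mean replicate inhibition above about 25%, with at least 55% of replicates also reaching it, limit read from the data, passing the limit was not always enough; inconclusive = only one of those two conditions met; inactive = neither condition met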
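Material: GST-tagged GASC-1 (JMJD2C) catalytic fragment, aa 2-372 / Quantity: enzyme final amount 10 nM / Medium: HEPES buffer, pH 7.5, plus ascorbate / Doses: one test concentration per compound / Incubation: 30 min reaction, 60 min detection, RT / Measured by: LANCE TR-FRET / Read-out: inhibition from TR-FRET ratio decrease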
T cruzi growth-1 = T. cruzi intracellular proliferation inhibitors, primary screen, cell-based, beta-gal Tulahuen parasites, NIH3T3 host, luminescence; T. cruzi beta-gal in NIH3T3, GalScreen luminescence, 90 h; inhibition, % at 8.34 µM; 5.9% of 77,000 active;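 active = mean inhibition above about 93%, with at least 55% of replicates each passing it, limit read from the data, passing the limit was not always enough; inconclusive = only one of those two conditions holds; inactive = neither condition holds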
IDH1 R132H inh = inhibitors of IDH1 R132H reductase, primary screen, biochemical, plate reader, single point; diaphorase/resazurin fluorescence, 60 min; inhibition, % at 10 µM; 0.18% of 70,000 active; AID 624101, 2012; in the data active = inhibition above about 34%; inconclusive = no clear call, values can overlap the other calls; inactive = below about 11%;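 note: 0% = DMSO and 100% = no enzyme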
Target sequence (O75874 whole entry R132H): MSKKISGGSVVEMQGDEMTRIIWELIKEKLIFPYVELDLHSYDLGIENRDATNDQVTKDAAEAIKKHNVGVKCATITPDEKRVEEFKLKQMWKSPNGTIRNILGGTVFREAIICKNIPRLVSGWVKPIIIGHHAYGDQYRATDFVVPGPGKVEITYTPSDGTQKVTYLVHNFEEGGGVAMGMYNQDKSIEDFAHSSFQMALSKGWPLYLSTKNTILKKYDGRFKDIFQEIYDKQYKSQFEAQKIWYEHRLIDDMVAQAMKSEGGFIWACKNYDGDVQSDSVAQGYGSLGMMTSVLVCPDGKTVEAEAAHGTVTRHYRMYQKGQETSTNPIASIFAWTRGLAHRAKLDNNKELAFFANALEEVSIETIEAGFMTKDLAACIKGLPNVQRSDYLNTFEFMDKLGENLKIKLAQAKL
T cruzi growth-2 = T. cruzi intracellular proliferation inhibitors, confirmation, cell-based, NIH3T3 host, beta-gal parasite, luminescence, cherry-pick. shares compounds with T cruzi growth-1. T. cruzi beta-gal in NIH3T3, GalScreen luminescence, 90 h. inhibition, % at 8.35 µM. 72% of 5,600 active. AID 651739, 2012;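 active = mean replicate inhibition above about 95% and at least 55% of replicates individually reaching it, limit read from the data; inconclusive = only one of the two criteria is met; inactive = neither criterion is met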
T cruzi growth-3 = inhibitors of intracellular T. cruzi replication, confirmation, NIH3T3 host cells, beta-gal parasites, cherry-pick, set 2. shares compounds with T cruzi growth-1. T. cruzi beta-gal in NIH3T3, GalScreen luminescence, 90 h. inhibition, % at 2.09 µM. 21% of 5,600 active;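 active = mean inhibition above about 95%, with at least 55% of replicates also reaching it, limit read from the data; inconclusive = meets just one of the two conditions; inactive = meets neither condition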;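 note: plate controls were neutral control median for no effect and positive control median for full effect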
NIH3T3 tox = cytotoxicity in mouse NIH/3T3 fibroblasts, confirmation, cytotoxicity control for T. cruzi proliferation inhibitor project, cell-based, cherry-pick, single point | AID 651742, 2012 | cytotoxicity (signal decrease), % at 8.35 µM | shares compounds with T cruzi growth-1 | NIH/3T3 viability, CellTiter-Glo ATP luminescence, 90 h | 14% of 5,600 active;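 active = mean signal decrease across replicates above about 35% based on untreated-well scatter, with enough replicates individually passing, limit read from the data; inconclusive = no rule stated though some were filed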;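 note: 0% = median of neutral control wells and 100% = median of positive control wells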
3T3 cytotox 2 = NIH/3T3 fibroblast cytotoxicity, confirmation, cytotoxicity control, cell-based, cherry-pick, single point, set 2; shares compounds with T cruzi growth-1; NIH/3T3 viability, CellTiter-Glo ATP luminescence, 90 h; inhibition, % at 24.9 µM; 56% of 5,600 active;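 active = mean loss of cell viability signal at or above a set limit, and enough replicates individually reaching it; inconclusive = meets only the mean limit or only the replicate share; inactive = meets neither condition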;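 note: 0% = median of neutral control wells and 100% = median of positive control wells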
Active calls of the source: *; ? = inconclusive; / = no result shown. Shown is part of a subset that was picked to be rich in hits.

SMILES | KDM4C inh | T cruzi growth-1 | IDH1 R132H inh | T cruzi growth-2 | T cruzi growth-3 | NIH3T3 tox | 3T3 cytotox 2
O=C(CNS(=O)(=O)c1ccccc1)Nc1cccc(F)c1 | / | / | 0 | / | / | / | /
CCCC#Cc1ccc2c(c1)O[C@H](CN(C)C(=O)NCCC)[C@H](C)CN([C@H](C)CO)S2(=O)=O | 0 | -42 | 0 | / | / | / | /
C[C@@H]1CCCCO[C@@H](CN(C)C(=O)C2CCCCC2)[C@H](C)CN([C@H](C)CO)C(=O)c2cc(N(C)C)ccc2O1 | 6 | ? | -1 | 3 | -6 | -9 | -4
Cc1ccccc1-c1cc(C(=O)NCCCn2cc(Br)cn2)c2ccccc2n1 | / | / | 0 | / | / | / | /
Cn1c(SCC(=O)Nc2ccccc2C(F)(F)F)nnc1-c1cccc(N)c1 | / | / | 0 | / | / | / | /
CO[C@H]1CN(C)C(=O)c2cc(NS(=O)(=O)c3cccc(F)c3)ccc2OC[C@H](C)N(Cc2cc(F)ccc2F)C[C@@H]1C | -1 | 112* | 0 | 105* | 92 | -34 | -27
COc1ccc(S(=O)(=O)Nc2ccc3c(c2)C(=O)N([C@H](C)CO)C[C@H](C)[C@H](CN(C)S(=O)(=O)c2ccccc2)OCCCC[C@H](C)O3)cc1 | -1 | / | 1 | / | / | / | /
COc1ccccc1NC(=O)N(C)C[C@@H]1Oc2ncc(C#CCC(C)C)cc2C(=O)N([C@@H](C)CO)C[C@H]1C | 0 | 104* | -3 | 106* | 63 | -5 | 3
CCCC#Cc1ccc2c(c1)O[C@@H](CN(C)CC1CC1)[C@@H](C)CN([C@@H](C)CO)S2(=O)=O | 0 | 31 | -1 | / | / | / | /
CCCC(O)c1ccc(C)cc1CCCCCC(=O)O (stereo unspecified) | / | / | 1 | / | / | / | /
CC(C)NC(=O)Nc1cccc2c1O[C@H](CN(C)Cc1ccc(Oc3ccccc3)cc1)[C@@H](C)CN([C@H](C)CO)C2=O | 6 | 103* | -2 | 102* | 62 | -26 | 103*
CNC(=O)C[C@@H]1CC[C@@H]2[C@H](COc3ccc(NC(=O)c4ccc5c(c4)OCO5)cc3C(=O)N2C)O1 | 0 | 34 | / | / | / | / | /
C[C@@H]1CN([C@H](C)CO)S(=O)(=O)c2ccc(C#CCN(C)C)cc2O[C@H]1CN(C)Cc1ccccc1 | 0 | 107* | -1 | 97* | 84 | 45* | 104*
CN(C)C(=O)c1cccc(-c2ccc3c(c2)[C@H]2[C@H](CCN2C(=O)C2CC2)[C@H](CO)N3)c1 | 1 | 99* | / | 105* | 71 | -19 | -6
CC(C)CC#Cc1ccc2c(c1)O[C@@H](CN(C)CC1CCCC1)[C@H](C)CN([C@@H](C)CO)S2(=O)=O | 1 | / | / | / | / | / | /
COc1cccc(S(=O)(=O)Nc2ccc3c(c2)OC[C@@H](C)N(Cc2ccccc2F)C[C@@H](C)[C@H](OC)CN(C)C3=O)c1 | 12 | 96* | 0 | 105* | 32 | 2 | -6
CC(C(=O)Nc1cccnc1)N(c1ccc(Oc2ccccc2)cc1)S(C)(=O)=O (stereo unspecified) | / | / | 2 | / | / | / | /
Cc1[nH]c2ccccc2c1C(=O)CSc1ncnc2sc(C)c(C)c12 | / | / | 0 | / | / | / | /
C/C=C/c1ccc([C@@H]2[C@@H](C#N)N(c3ncc(CC)s3)[C@H]2CO)cc1 | -2 | 102* | / | 96* | 17 | 2 | 53*
CC(C)=CCC[C@@H](C)C/C=N/NC(=O)c1ccc(C(=O)NO)cc1 | / | / | 0 | / | / | / | /
